Screens: PubChem BioAssay, Sanford-Burnham Center for Chemical Genomics
LMPTP block = LMPTP (human) inhibition. P24666. recombinant LMPTP-A, OMFP fluorogenic substrate, fluorescence intensity. inhibition, % at 20 µM. 360,000 compounds, 0.22% hits. AID 651560;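 active = compounds that cut the enzyme signal by at least half of the control window in the single-dose screen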;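 also: plate controls were DMSO wells with enzyme plus substrate for no effect and substrate without enzyme for full effect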
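Test system – LMPTP-A phosphatase enzyme · Quantity – 0.625 nM LMPTP-A final · Reagent – OMFP substrate, 400 µM final · Dosing – one test concentration per compound, 20 µM, with 3% DMSO overall · Timing – 50 min enzyme reaction at room temperature, protected from light · Detection – fluorescence intensity · Controls – substrate-only low control, DMSO enzyme-plus-substrate high control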
STEP block = STEP (human) phosphatase inhibition. 360,000 compounds, 0.25% hits. inhibition, % at 20 µM. AID 588621. recombinant STEP, OMFP fluorogenic substrate, fluorescence;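 active = inhibition at 20 µM, scaled per plate between control wells, above about 37%, limit read from the data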;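 also: 0% = DMSO with enzyme and substrate and 100% = substrate only without enzyme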
Target sequence (P54829 whole entry, looked up): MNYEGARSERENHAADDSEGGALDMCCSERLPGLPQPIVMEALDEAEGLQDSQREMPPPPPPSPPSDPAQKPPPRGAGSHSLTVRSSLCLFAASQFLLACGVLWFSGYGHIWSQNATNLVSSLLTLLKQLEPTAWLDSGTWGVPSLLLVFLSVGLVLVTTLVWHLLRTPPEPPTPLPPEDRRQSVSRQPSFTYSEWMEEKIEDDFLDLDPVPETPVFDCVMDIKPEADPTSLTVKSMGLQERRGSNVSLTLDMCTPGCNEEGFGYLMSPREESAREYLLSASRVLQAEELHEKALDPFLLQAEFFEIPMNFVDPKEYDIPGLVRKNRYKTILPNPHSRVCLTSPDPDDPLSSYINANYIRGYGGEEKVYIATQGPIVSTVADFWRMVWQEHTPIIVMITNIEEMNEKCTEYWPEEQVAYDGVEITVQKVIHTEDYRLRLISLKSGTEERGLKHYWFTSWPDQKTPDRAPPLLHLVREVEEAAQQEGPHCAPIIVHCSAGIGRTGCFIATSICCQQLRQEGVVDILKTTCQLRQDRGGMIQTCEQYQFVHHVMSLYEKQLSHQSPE
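medium = Bis-Tris buffer pH 6.0, 2.5 mM DTT, 0.005% Tween 20 | test system = STEP (striatal-enriched tyrosine phosphatase) enzyme, cell-free | measure = normalized % inhibition | compound dosing = 20 µM, 1% DMSO | also added = 25 µM OMFP | schedule = reaction 20 min, ambient temperature | measured by = fluorescence read at 480 nm ex / 540 nm em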
DNMT1 inh = inhibitors of human DNMT1. 360,000 compounds, 0.83% hits. inhibition (reported as % activation of signal), % at 10 µM. DNMT1 molecular beacon, Hinp1I cleavage, fluorescence. P26358; in the data active = inhibition above about 50%
NadD block = inhibitors of Staphylococcus aureus NadD. inhibition, % at 20 µM. 360,000 compounds, 0.78% hits. purified NadD enzyme, colorimetric absorbance read-out; in the data active = inhibition above about 26%
Scp-1 inhibitor = Scp-1 (human) phosphatase inhibition; Recombinant Scp1, phosphopeptide, malachite green phosphate absorbance; inhibition, % at 20 µM; 340,000 compounds, 0.88% hits; AID 493091;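 active = inhibition above about 50% at 20 µM, limit read from the data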;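 also: plate controls were DMSO wells with enzyme for no effect and wells lacking enzyme for full effect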
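Material – SCP-1 phosphatase catalytic domain, residues 76-261 · Buffer or medium – Acidic Tris acetate buffer with magnesium and detergent · Also added – Phospho 17-mer peptide substrate · Compound – single 20 µM dose, 1% DMSO · Times – 45 min room-temperature reaction, 5 min colour, 30 min stabiliser · Technique – Phosphate-binding colour reagent, absorbance read at 630 nm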
SUMO1-SIM PPI = SUMO1-SIM interaction modulation; 360,000 compounds, 0.33% hits; SUMO1 binding to a labelled peptide, TR-FRET, 1 h; P63165; inhibition, % at 20 µM; in the data active = inhibition above about 37%
Target sequence (P63165 whole entry, looked up): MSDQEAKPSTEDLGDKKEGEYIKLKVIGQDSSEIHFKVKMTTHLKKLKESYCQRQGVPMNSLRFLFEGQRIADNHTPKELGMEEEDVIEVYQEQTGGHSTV
Scp-1 conf = confirmation of human Scp-1 phosphatase inhibitors | shares compounds with Scp-1 inhibitor | AID 540281 | recombinant SCP-1 catalytic domain, phosphate release, malachite green absorbance | inhibition, % at 20 µM | 2,500 compounds, 61% hits;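 also: plate controls were DMSO with enzyme for no effect and buffer wells lacking enzyme for full effect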
MG interference = interferes with malachite green readout, flagging false Scp-1 hits; shares compounds with Scp-1 inhibitor; Colorimetric interference counterscreen, malachite green absorbance 630 nm; apparent inhibition (interference), % at 20 µM; 2,500 tested, under 10 active; AID 540313;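 also: compounds added after enzyme reaction finished so only phosphate colour detection is probed; plate controls were DMSO wells with completed Scp-1 reaction for no effect and substrate wells lacking enzyme for full effect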
Scp1 DSF = Scp-1 (human) binding by thermal shift. shares compounds with Scp-1 inhibitor. Recombinant SCP1, Sypro Orange thermal shift Tm. thermal shift relative to vanadate control, % at 40 µM. 1,500 compounds, 25% hits. AID 540329;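 active = substances whose mean melting-temperature shift, as a percentage of the reference inhibitor's shift, reaches about 5.3%, limit read from the data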;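 also: 0% = Tm of DMSO wells and 100% = Tm with sodium orthovanadate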
Numbers without * were called inactive; nt = no result given. An excerpt weighted towards active compounds, which were near 2.4% of everything screened.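 The calls were made as follows, unless noted: active = inhibition of at least 30% at 20 µM; inactive = the rest.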

SMILES	LMPTP block	STEP block	DNMT1 inh	NadD block	Scp-1 inhibitor	SUMO1-SIM PPI	Scp-1 conf	MG interference	Scp1 DSF
Cc1ccc(NC(=O)c2nc[nH]c2C(=O)NCCCCCCNC(=O)c2[nH]cnc2C(=O)Nc2ccc(C)cc2)cc1	1	-4	28	29	-14	3	nt	nt	nt
O=C1NC(=Nc2ccccc2)S/C1=C/c1cccs1	24	6	1	8	76*	-11	59*	-13	3
Cc1cc2nc(-c3ccc(SCc4ccccc4C#N)nc3)[nH]c2cc1C	2	3	30	9	0	9	nt	nt	nt
FC(F)(F)c1ccc(CN2C[C@@H]3C(c4ccc(Cl)nc4)C4(c5ccccc5)CC3(C4)[C@H]2c2ccccc2)cc1 (stereo not given in full)	0	0	6	23	3	6	nt	nt	nt
O=C1COc2ccccc2N1Cc1ccc(Cl)cc1	0	-1	2	-2	-7	-2	nt	nt	nt
O=C(COC(=O)/C=C/c1ccco1)Nc1ncc(Cl)cc1Cl	6	11	41	3	57*	-7	56*	-9	-10
O=C(N/N=C/c1ccoc1)c1cccc([N+](=O)[O-])c1	1	10	22	2	24	-23	nt	nt	nt
CN(/N=C/c1cccnc1)c1cnn(-c2ccc(F)c(Cl)c2)c(=O)c1Cl	0	1	-1	6	75*	-4	39*	-8	-20
COc1cccc(-c2cc(C(F)(F)F)nc(-n3cc(C)cn3)n2)c1	1	1	-1	-12	55*	2	-15	-17	nt
CCOC(=O)c1ccc2c(c1)n(CC)c(/C=C/N(C)c1ccccc1)[n+]2CC	-2	2	5	2	94*	-2	97*	-1	-18
O=C1CCN(Cc2ccccc2)S(=O)(=O)c2ccccc21	1	1	3	13	68*	4	63*	-16	-21
COc1ccccc1OCCn1c(SCC(=O)O)nc2ccccc21	-2	3	17	1	62*	2	50*	-8	-16
Cc1ccc(-n2nnnc2SCC(=O)NC(C(=O)O)(c2ccccc2)c2ccccc2)cc1C	0	-1	-2	0	-9	1	nt	nt	nt
O=C(CSc1nncn1-c1ccccc1)Nc1cc(F)ccc1F	-2	0	0	-2	-3	1	nt	nt	nt
CC(C)N(C(=O)CSc1nnc(-c2ccc3c(c2)OCO3)n1C)C(C)C	0	-1	0	-6	55*	-3	-24	-19	nt
CCC1(CC)N=C(c2ccccc2)C(=S)N1	-1	0	-1	-7	-7	-10	nt	nt	nt
Cc1cc(C)nc(NC(=NCCc2c[nH]c3ccccc23)NC(=O)Nc2ccccc2)n1	6	-1	-17	19	20	-4	nt	nt	nt
COC(=O)C1=C(C)N(Cc2ccccc2)C(=NCCc2ccccn2)N[C@H]1c1cccc(F)c1	-2	-2	1	0	59*	0	-15	-16	nt
CC(=O)NC(CC(=O)NNC(=O)c1cc2ccccc2cc1O)c1ccccc1 (stereo not given)	-1	2	1	7	-11	-4	nt	nt	nt
CCC(NS(=O)(=O)c1ccc2c(c1)NC(=O)C(C)C(=O)N2)c1cccs1 (stereo not given)	-1	1	4	-1	2	2	-2	-16	nt
O=C(N/N=C/c1ccc(Cl)cc1)c1cc2c(s1)-c1ccccc1CC2	24	-3	33	5	101*	3	64*	-15	-18
C[N+]1(CCCCSc2ccc(O)cc2)CCCCC1	-1	2	12	14	98*	-2	83*	-15	-13
COCCNCC(=O)Nc1nc(C)cs1	-1	0	-1	2	-6	-6	nt	nt	nt
COc1cccc(/C=N/NC(=O)CNC(=O)c2ccc(S(=O)(=O)N3CCCC3)cc2)c1OC	-1	-3	4	-4	-6	-2	nt	nt	nt
Cc1nn(Cc2ccccc2)c(Cl)c1/C=C/C(=O)OCC(=O)N(C)C1CCS(=O)(=O)C1 (stereo not given)	0	-1	1	6	-1	0	nt	nt	nt
SMILES	LMPTP block	STEP block	DNMT1 inh	NadD block	Scp-1 inhibitor	SUMO1-SIM PPI	Scp-1 conf	MG interference	Scp1 DSF
C=C1CCN(CC(=O)OC)S(=O)(=O)c2ccccc21	-2	-2	5	0	20	0	nt	nt	nt
O=C(CCS(=O)(=O)c1ccc(Br)cc1)Nc1ccc(Br)cc1F	0	4	39	-11	56*	17	54*	-22	-8
CCOC(=O)c1cc(-c2ccc(OC)cc2)nn1-c1ccccc1C(=O)O	11	25	28	-9	61*	69*	42*	-8	-6
O=C(CN1C(=O)NC2(CCCCC2)C1=O)NCC(=O)Nc1ccc(F)c(F)c1	-2	-1	3	-6	-2	0	-12	-15	nt
CCOC(=O)[C@]12CCCC=C1N(Cc1ccc(Cl)cc1Cl)C(=O)[C@H](CC(=O)NCc1cccc3ccccc13)C2	4	nt	nt	19	nt	0	nt	nt	nt
CC(Oc1cccc(Cl)c1)C(=O)Nc1ccncc1 (stereo not given)	-2	0	1	1	1	2	nt	nt	nt
C/C(=N/NC(N)=S)c1cc2ccc(O)cc2oc1=O	10	-3	47	0	55*	-1	36*	-12	5
C=CC[C@@H](CC(=O)N[C@@H](CO)Cc1ccccc1)C(=O)N[C@H](C)COC(=O)[C@@H](CC=C)Cc1ccc(F)cc1	0	-2	3	-8	-8	1	nt	nt	nt
COC(=O)c1ccc(COc2ccccc2/C=N/Nc2cccc(C(=O)O)c2)cc1	2	-1	1	19	-5	15	nt	nt	nt
O=C(CSc1nnc2ccccn12)NC(=O)c1ccccc1Cl	8	21	43	10	66*	-3	51*	-15	-3
Cc1cc(Cl)ccc1NC(=O)CCC(=O)N/N=C/c1cc([N+](=O)[O-])ccc1O	35	0	-2	7	55*	-12	66*	-2	0
CSc1nc2nccc(-c3ccc(Cl)cc3)n2n1	25	5	10	0	84*	1	71*	-14	-22
O=C(N/N=C/c1ccc(OC(=O)c2cccs2)cc1)c1ccc(F)cc1	28	14	28	0	70*	-3	64*	-15	-29
O=C(CCSCc1cccc(Cl)c1)NCCc1ccccc1	2	-2	4	-9	-5	2	nt	nt	nt
